bCat KO growth: beta-catenin-lacking colon tumor cell growth suppression | viability, % at 10 µM | actives 1.5% (n = 140,000) | HCT116 beta-catenin knockout viability, CellTiter-Glo, 60 h; active compounds read low;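 active means viability at or under a set limit, the compound median less 4 SD, cut at about 6% in these data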
H69AR inhibit: blocks growth of human H69AR lung tumor cells | H69AR lung tumor viability, ATP luminescence, 72 h; active compounds read low | viability, % at 10 µM | actives 6% (n = 85,000);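 active means viability at or below 40%; inactive means viability above 40%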;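 further: multidrug resistant small cell line overexpressing MRP-1 efflux transporter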
Fibroblast inh: blocks proliferation of human lung fibroblasts; LL 47 human lung fibroblast viability, ATP luminescence; active compounds read low; viability, % at 10 µM; actives 1.1% (n = 85,000); AID 719;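 active means viability at or below 50% in the single dose screen; inactive means viability above 50%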;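 further: compound exposure lasted 72 h before the ATP readout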
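Test system: LL 47 human lung fibroblasts; Quantity: 1,150 cells/well; Buffer or medium: IMEM plus 15% FBS; Dosing: tenfold compound dosing solution, DMSO at 0.1%; Timing: overnight cell rest, 72 h compound treatment at 37 °C; Detection: ATP-based CellTiter-Glo luminescent readout; Read-out basis: viability percentage against median untreated-cell control; Controls: cell-only wells, no compound.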
PTEN del growth: suppresses growth of cells with PTEN deletion; HCT116 PTEN-null viability, CellTiter-Glo, 60 h; active compounds read low; viability, % at 10 µM; actives 1.2% (n = 140,000);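 active means viability at or below a set limit, 4 SD under the median of all tested compounds, cut at about 3.7% in these data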;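 further: PTEN knockout HCT116 line with beta catenin targeted HCT116 as companion control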
HUVEC prolif 384: human endothelial cell proliferation inhibition | actives 1.1% (n = 86,000) | viability, % at 10 µM (by protocol) | HUVEC proliferation, CellTiter-Glo luminescence, 72 h; active compounds read low;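 active means viability at or below 30%; inactive means viability above 30%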
Hits are given with their value; n = inactive; x = no result shown. The sample as a whole holds a higher share of hits than the screen did.

SMILES	bCat KO growth	H69AR inhibit	Fibroblast inh	PTEN del growth	HUVEC prolif 384
O=C(NCC1CCCO1)c1c(O)c2cccc3c2n(c1=O)CCC3 (stereo not drawn)	n	x	x	n	x
NC(=O)N1CC(O)CC1C(=O)Nc1ccc(Cl)c(Cl)c1 (stereo not drawn)	n	n	n	n	n
Cc1ccc(-c2nn3c(C)nnc3s2)cc1NC(=O)c1ccc(-c2ccc(Cl)cc2Cl)o1	2.3	n	6.5	3.2	6.5
Cc1ccc(-c2nc3ccccc3o2)cc1NC(=S)NC(=O)c1cccs1	n	x	x	n	x
COc1ccc(COC(=O)NNC(=O)c2ccccc2Cl)cc1	n	n	n	n	n
Cc1ccc(Sc2ccc(/C=N/O)cc2[N+](=O)[O-])cc1	n	1.1	n	n	n
Cc1cc(C(=O)N2CCN(c3cccc(Cl)c3)CC2)c(C)o1	n	15.9	n	n	n
COC(=O)c1ccccc1NC(=O)CN1CCC(n2nnc3cc(C)ccc32)CC1	x	n	n	x	n
CCOc1cc(S(=O)(=O)NCCc2ccc(OC)c(OC)c2)c(OCC)cc1-n1cnnn1	n	n	n	n	n
CCOc1ccc2nc(SCC(=O)Nc3ccc4c(c3)OCCO4)[nH]c2c1	n	n	n	n	n
CCOc1ccc(/C(O)=C2/C(=O)C(=O)N(c3ncccn3)C2c2ccccc2)cc1 (stereo not drawn)	n	x	x	n	x
COc1cc(OC)c(C2=NOC(C(=O)NCc3ccc4c(c3)OCO4)C2)cc1Cl (stereo not drawn)	n	22	n	n	n
CCCCNC(=O)CSc1nc2cc(OC)c(OC)cc2c(=O)n1Cc1ccc(OC)cc1	1.3	x	x	0.6	x
O=C(CSCc1ccccc1)NNC(=S)Nc1cccc(Cl)c1Cl	n	x	x	n	x
CCC(Oc1ccccc1)C(=O)Nc1ccsc1C(=O)OC (stereo not drawn)	n	x	x	n	x
O=Cc1cn(CC(=O)N2CCCc3ccccc32)c2ccccc12	n	35	n	n	n
Cc1ccc(-c2cc(C(=O)N3CCOCC3)c3ccccc3n2)cc1	n	n	n	n	n
COc1ccc2c(CC(=O)Nc3cccc(S(=O)(=O)N4CCOCC4)c3)coc2c1	n	x	x	n	x
Cc1ccc(NC2=C(Cl)C(=O)OC2OC(=O)c2ccco2)c(C)c1 (stereo not drawn)	n	n	n	n	n
CS/C(=N\S(=O)(=O)c1ccccc1)c1ccccc1	n	x	x	n	x
CCOC(=O)C1=C(Nc2ccccc2)CC(C)(O)C(C(=O)OCC)C1c1ccc(Cl)cc1 (stereo not drawn)	n	x	x	n	x
O=C(/C=C/c1ccc(F)cc1)NCC1(c2ccccc2)CCOCC1	n	x	x	n	x
CCCCCCC(=O)N1CCC(c2nc3c(nnn3Cc3ccccc3Cl)c(=O)[nH]2)CC1	n	34	n	n	n
COc1ccc(CC(=O)Nc2ccc(-c3cn4ccc(C)cc4n3)cc2)cc1	n	x	x	n	x
CCSC1(SCC)N=C(N)C2(C#N)C(c3ccc(OC)c(OC)c3OC)C12C#N (stereo not drawn)	n	2.1	n	n	n
SMILES	bCat KO growth	H69AR inhibit	Fibroblast inh	PTEN del growth	HUVEC prolif 384
COc1cc(/C=C2/CCc3ccccc3C2=O)cc(OC)c1OC	n	x	x	n	x
COc1ccc(Nc2nc(N3CCCCC3)c3ccccc3n2)cc1	n	x	x	n	x
Cc1coc2c(C)c3oc(=O)c4c(c3cc12)CCCC4	x	21.3	n	x	n
O=C(NNC(=S)Nc1ccccc1)c1ccco1	n	x	x	n	x
O=C(Nc1cccc(-c2nc3ccccc3o2)c1)c1ccc(N2C(=O)C3C4C=CC(C4)C3C2=O)cc1 (stereo not drawn)	n	39	n	n	n
O=c1cc(-c2ccccc2)[nH]c2nc3ccccc3n12	n	13.7	n	n	n
Cc1ccc(Nc2nnc(SCC(=O)NCCN3C(=O)CSC3=O)s2)cc1	n	x	x	n	x
Cc1ccc(Oc2ccc(S(=O)(=O)N3CCOCC3)cc2C(N)=O)c(-n2nc3ccccc3n2)c1	n	31	n	n	n
COc1ccc(-c2nnc(SCC(=O)c3[nH]c(C)c(C(C)=O)c3C)o2)cc1	n	5.3	n	n	n
Cn1c(=O)c2c(nc(N3CCN(Cc4ccccc4)CC3)n2CCSc2ncccn2)n(C)c1=O	x	n	n	x	n
C=C(C)COc1ccc(-c2[nH]ncc2-c2ccc(Br)cc2)c(O)c1	1.8	x	x	2.2	x
COc1ccc(C(=O)NC(=O)Nc2cc(C)ccn2)cc1	n	40	n	n	n
CCN1C(=O)/C(=C2/C=Cc3ccccc3N2C)OC1=S	n	28	n	n	n
O=[N+]([O-])c1cc(S(=O)(=O)c2ccc(N3CCCCC3)c([N+](=O)[O-])c2)ccc1N1CCCCC1	n	x	x	n	x
CC(C)Sc1nc(SCC(=O)NCc2ccco2)c2c3c(sc2n1)COC(C)(C)C3	n	34.2	n	n	n
O=[N+]([O-])c1cc(-c2ncccn2)c([N+](=O)[O-])s1	2.2	x	x	n	x
Cc1ccc(S(=O)(=O)N2CCN(Cc3nc4ccccc4[nH]3)CC2)cc1C	n	35.0	n	n	n
CN(C)CCOc1nc(-c2ccccc2)nc2c1oc1ccccc12	2.0	2.3	30.3	3.0	4.4
O=C(COc1ccccc1-c1ccccc1)NCc1cccc(Cl)c1	n	x	x	n	x
O=C(CSc1ncnc2c1cnn2-c1ccccc1)Nc1ccc2c(c1)OCO2	n	37	n	n	n
CCc1nnc(NC(=O)c2ccc3c(c2)C(=O)N(C(C)(C)C)C3=O)s1	n	39	n	n	n
CC(C)(C)NC(=O)c1cnn2c1NC(c1ccc(F)cc1)CC2C(F)(F)F (stereo not drawn)	n	n	33	n	n
O=C(CSc1ccccc1)Nc1ccc(N2CCOCC2)cc1	n	6.8	n	n	n
COC(=O)c1c(NC(=O)CSc2nnc3ccccn23)sc2c1CCC2	n	x	x	n	x
N#C/C(=C/c1ccc(N2CCCCCC2)o1)c1ccc(F)cc1	n	2.8	11.2	n	n
SMILES	bCat KO growth	H69AR inhibit	Fibroblast inh	PTEN del growth	HUVEC prolif 384
Fc1cccc2sc(Nc3nnc(-c4ccco4)o3)nc12	n	37	n	n	n
CCOC(=O)c1ccc(N=c2sc(C(=O)OC)cc(=O)n2-c2ccc(C(=O)OCC)cc2)cc1	3.3	x	x	n	x
Cc1cc2nc(NC3=NCN(Cc4ccc5c(c4)OCO5)CN3)nc(C)c2cc1C	x	23	49	x	n
CCN(CC)S(=O)(=O)c1cccc(NC(=O)c2cc(=O)[nH]c3ccccc23)c1	n	x	x	n	x
CCN(CC)S(=O)(=O)c1ccc(N/N=C/c2cc(OC)c(OC)cc2OC)nc1	n	x	x	n	x
CCNc1nc(N)c(C(=O)c2ccc(Cl)s2)s1	n	28.5	n	n	n
Cc1c(C(=O)Nc2ccc3oc(-c4cccnc4)nc3c2)oc2ccccc12	n	3.4	15	n	n
O=C(CCCCCC(=O)N(CCO)CCO)N(CCO)CCO	n	25.7	n	n	n
COC(=O)c1ccccc1NC(=O)c1ccc(COc2ccccc2)o1	n	n	n	n	n

Compound activity from PubChem BioAssay.
